Test results published in ChEMBL document CHEMBL1138664, “Discovery of the pyrrolo[2,1-f][1,2,4]triazine nucleus as a new kinase inhibitor template” (J Med Chem, 2004).

Assays:
[1] = target: Epidermal growth factor receptor (Homo sapiens, UniProt P00533); experiment: In vitro inhibition of Epidermal growth factor receptor
[2] = target: Epidermal growth factor receptor and ErbB2 (HER1 and HER2) (Homo sapiens, UniProt P04626+P00533); experiment: Inhibition of EGF-stimulated human umbilical vein endothelial cell proliferation; type: functional, cell-based
How it was run: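 Primary HUVECs (passage ≤3) seeded 2 × 10^3/well on collagen IV in minimal medium, 1% heat-inactivated FBS, 24 h; compound dilutions added with EGF 5 ng/mL; 48 h later 3H-thymidine 0.5 µCi, further 24 h. IC50 = concentration giving 50% less tritium incorporation than untreated EGF-stimulated cells, from dose-response curves.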

[3] = target: Vascular endothelial growth factor receptor 2 (Homo sapiens, UniProt P35968); experiment: In vitro inhibition of Vascular endothelial growth factor receptor 2
[4] = Compound was tested for its inhibitory effect on the proliferation of the colon adenocarcinoma cell line DiFi; conditions: Homo sapiens
[5] = target: Vascular endothelial growth factor receptor (Homo sapiens, UniProt P17948+P35916+P35968); experiment: Inhibition of VEGF-stimulated human umbilical vein endothelial cell proliferation; type: functional, cell-based
How it was run: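 HUVECs under passage 3, plated 2 × 10^3/well in minimal medium with 1% heat-inactivated FBS on collagen IV; after 24 h, VEGF 80 ng/mL and serial compound dilutions; 3H-thymidine pulse (0.5 µCi) at 48 h for 24 h. IC50 as concentration halving thymidine uptake relative to untreated VEGF-stimulated cells.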

Sequence of Epidermal growth factor receptor (P00533 whole entry): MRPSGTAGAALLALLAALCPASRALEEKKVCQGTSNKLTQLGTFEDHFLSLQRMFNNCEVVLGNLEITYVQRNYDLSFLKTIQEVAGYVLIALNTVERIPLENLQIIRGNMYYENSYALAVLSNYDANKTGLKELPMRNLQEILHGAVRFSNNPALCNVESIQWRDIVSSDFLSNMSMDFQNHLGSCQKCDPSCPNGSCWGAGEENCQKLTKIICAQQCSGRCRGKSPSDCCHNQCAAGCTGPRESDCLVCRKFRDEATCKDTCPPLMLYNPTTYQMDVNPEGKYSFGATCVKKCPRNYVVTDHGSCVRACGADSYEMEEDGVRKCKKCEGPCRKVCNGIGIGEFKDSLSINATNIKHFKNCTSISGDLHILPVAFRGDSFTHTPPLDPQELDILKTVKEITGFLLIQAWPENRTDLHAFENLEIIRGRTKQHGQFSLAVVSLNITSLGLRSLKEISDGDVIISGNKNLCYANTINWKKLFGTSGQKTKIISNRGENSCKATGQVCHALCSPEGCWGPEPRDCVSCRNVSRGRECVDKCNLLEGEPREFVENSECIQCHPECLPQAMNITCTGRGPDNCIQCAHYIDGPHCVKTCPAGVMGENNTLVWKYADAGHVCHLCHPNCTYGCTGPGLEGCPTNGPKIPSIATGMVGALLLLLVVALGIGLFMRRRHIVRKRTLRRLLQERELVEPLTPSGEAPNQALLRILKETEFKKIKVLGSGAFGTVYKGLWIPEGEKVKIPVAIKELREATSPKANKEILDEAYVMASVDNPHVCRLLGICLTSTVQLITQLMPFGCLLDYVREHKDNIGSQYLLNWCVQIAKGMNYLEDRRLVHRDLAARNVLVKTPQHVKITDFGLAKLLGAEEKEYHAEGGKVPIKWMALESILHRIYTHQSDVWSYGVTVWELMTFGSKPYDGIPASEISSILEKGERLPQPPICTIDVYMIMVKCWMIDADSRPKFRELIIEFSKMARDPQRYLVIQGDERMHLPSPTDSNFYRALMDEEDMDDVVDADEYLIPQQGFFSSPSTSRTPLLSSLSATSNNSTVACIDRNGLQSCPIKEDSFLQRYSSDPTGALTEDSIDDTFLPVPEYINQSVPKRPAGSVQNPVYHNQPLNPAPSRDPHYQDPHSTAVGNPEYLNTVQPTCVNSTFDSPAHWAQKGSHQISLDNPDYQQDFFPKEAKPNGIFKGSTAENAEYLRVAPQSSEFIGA
Sequence of Vascular endothelial growth factor receptor 2 (P35968 whole entry): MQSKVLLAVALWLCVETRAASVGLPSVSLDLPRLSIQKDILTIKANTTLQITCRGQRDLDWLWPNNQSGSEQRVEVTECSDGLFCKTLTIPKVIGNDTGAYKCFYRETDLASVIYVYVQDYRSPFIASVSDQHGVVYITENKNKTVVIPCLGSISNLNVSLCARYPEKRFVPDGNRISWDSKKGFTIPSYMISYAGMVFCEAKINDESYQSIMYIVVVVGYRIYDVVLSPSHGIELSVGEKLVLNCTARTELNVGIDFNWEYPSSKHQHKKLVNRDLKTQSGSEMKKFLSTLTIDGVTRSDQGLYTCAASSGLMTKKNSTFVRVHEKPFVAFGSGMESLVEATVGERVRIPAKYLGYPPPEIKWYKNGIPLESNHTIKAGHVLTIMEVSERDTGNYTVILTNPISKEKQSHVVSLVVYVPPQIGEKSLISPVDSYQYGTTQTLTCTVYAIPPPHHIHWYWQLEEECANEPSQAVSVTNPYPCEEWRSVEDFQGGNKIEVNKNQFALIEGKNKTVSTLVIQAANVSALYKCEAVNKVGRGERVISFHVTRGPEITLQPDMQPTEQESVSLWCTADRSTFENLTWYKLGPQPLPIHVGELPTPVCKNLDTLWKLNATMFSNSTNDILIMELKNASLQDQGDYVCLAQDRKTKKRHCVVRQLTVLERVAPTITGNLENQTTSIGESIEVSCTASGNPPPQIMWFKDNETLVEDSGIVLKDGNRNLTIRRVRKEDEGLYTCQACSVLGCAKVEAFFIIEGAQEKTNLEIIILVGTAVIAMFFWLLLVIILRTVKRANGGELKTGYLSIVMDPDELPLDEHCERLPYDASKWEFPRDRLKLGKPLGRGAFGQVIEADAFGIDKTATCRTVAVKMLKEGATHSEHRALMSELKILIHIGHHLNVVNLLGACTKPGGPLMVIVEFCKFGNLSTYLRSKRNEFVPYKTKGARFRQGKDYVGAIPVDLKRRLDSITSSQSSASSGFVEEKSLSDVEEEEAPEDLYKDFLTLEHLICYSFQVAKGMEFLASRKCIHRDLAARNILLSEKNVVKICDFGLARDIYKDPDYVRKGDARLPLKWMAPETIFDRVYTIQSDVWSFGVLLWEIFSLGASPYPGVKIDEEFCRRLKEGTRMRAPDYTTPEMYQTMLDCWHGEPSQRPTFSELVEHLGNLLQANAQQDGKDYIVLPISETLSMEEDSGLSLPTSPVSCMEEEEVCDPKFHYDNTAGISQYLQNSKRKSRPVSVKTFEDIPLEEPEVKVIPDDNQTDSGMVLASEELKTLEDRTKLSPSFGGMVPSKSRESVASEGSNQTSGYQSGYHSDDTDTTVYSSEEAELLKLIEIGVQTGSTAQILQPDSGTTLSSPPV

Structure (SMILES) | IC50 [1] [nM] | IC50 [2] [nM] | IC50 [3] [nM] | IC50 [4] [nM] | IC50 [5] [nM]
Cc1ccc2c(Nc3ccc(F)c(Cl)c3)ncnn12 | 3250 | > 2500 | > 2000 | > 10000 | > 2500
Cc1cc2c(Nc3ccc(C)c(O)c3)ncnn2c1 | 650 | 644 | 400 | > 10000 | 213
Fc1ccc(Nc2ncnn3cccc23)cc1Cl | 110 | 345 | > 10000 | 1840 | > 2500
Cc1ccc(Nc2ncnn3cccc23)cc1O | 510 |  | 1440 | 10000 | 360
Cc1ccc(Nc2ncnn3cc(C)c(C)c23)cc1O | 200 |  | 20 | > 10000 | 310
Cc1cc2c(Nc3ccc(F)c(Cl)c3)ncnn2c1 | 150 | 509 | > 2000 | 1600 | > 2500
Cc1ccc(Nc2ncnn3c(C)ccc23)cc1O | 29400 | 101 | > 10000 | > 10000 | 477
Cc1ccn2ncnc(Nc3ccc(F)c(Cl)c3)c12 | 100 | 602 | > 10000 | 3060 | > 2500
Cc1ccc(Nc2ncnn3ccc(C)c23)cc1O | 340 | 270 | 60 | > 10000 | 98
